Values after ≈ are worked out from the molar mass of the structure shown.
Tested on: A2780
Assay: Cytotoxicity against human A2780 cells
Assay type: functional, cell-based
Outline: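 A2780 human ovarian cancer cells; growth-inhibition assay run per an earlier published protocol, with actinomycin D as positive control; value is the concentration that inhibited growth by 50% (IC50).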

Row | Structure (SMILES) | IC50
1 | CC1(C)C=Cc2c(c3c(c4c2O[C@H](c2ccccc2)CC4=O)OC(C)(C)C=C3)O1 | 33 µg/mL (≈ 85 µM)
2 | CC1(C)C=Cc2c(c3c(c4c2O[C@H](c2ccccc2)[C@@H](O)C4=O)OC(C)(C)C=C3)O1 | 20 µg/mL (≈ 49.4 µM)
3 | C=C[C@@]1(C)C[C@@H](OC(C)=O)[C@H](C(C)(C)O)C[C@@H]1C(=C)C | 17 µg/mL (≈ 60.6 µM)
4 | COc1cc(OC)c2c(c1CC=C(C)C)O[C@H](c1ccccc1)CC2=O [CANDIDONE] | 23 µg/mL (≈ 65.3 µM)
5 | CC(C)=CCc1c(O)c2c(c3c1OC(C)(C)C=C3)O[C@H](c1ccccc1)[C@@H](O)C2=O [ISOMUNDULINOL] | 18 µg/mL (≈ 44.3 µM)
6 | CC(C)=CCc1c2c(c(O)c3c1O[C@H](c1ccccc1)[C@@H](O)C3=O)C=CC(C)(C)O2 [MUNDULINOL] | 25 µg/mL (≈ 61.5 µM)
7 | COc1c(-c2coc3cc4c(cc3c2=O)CC(O)C(C)(C)O4)ccc2c1C=CC(C)(C)O2 (stereo unspecified) [MUNDULONE] | 13 µg/mL (≈ 29.9 µM)
8 | COc1c(-c2coc3cc4c(cc3c2=O)C=CC(C)(C)O4)ccc2c1C=CC(C)(C)O2 [MUNETONE] | 20 µg/mL (≈ 48 µM)
9 | C=C(C)[C@H]1Cc2c(ccc3c2O[C@@H]2COc4cc(OC)c(OC)cc4[C@]2(O)C3=O)O1 [ROTENOLONE] | 0.5 µg/mL (≈ 1.22 µM)
10 | C=C(C)[C@H]1Cc2c(ccc3c2O[C@@H]2COc4cc(OC)c(OC)cc4[C@@H]2C3=O)O1 [ROTENONE] | 0.7 µg/mL (≈ 1.77 µM)
11 | COc1cc2c(cc1OC)[C@]1(O)C(=O)c3ccc4c(c3O[C@@H]1CO2)C=CC(C)(C)O4 [TEPHROSIN] | 9.1 µg/mL (≈ 22.2 µM)

From ChEMBL document CHEMBL1146511, “Cytotoxic compounds from Mundulea chapelieri from the Madagascar Rainforest” (J Nat Prod, 2004)
